ARNT TACC3 PPI – disruptors of human ARNT/TACC3 interaction; Q9Y6A5; actives 0.66% (n = 390,000); inhibition, % at 9.99 µM; AlphaScreen His-ARNT PAS-B/GST-TACC3 binding, luminescence; TACC3 fragment carries E629A point mutation; AID 623870;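 active = mean inhibition of replicates at least 50% and at least half of replicates each reaching 50%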;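 also: 0% = complete ARNT plus TACC3 wells and 100% = ARNT alone without TACC3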
CAL PDZ FP-1 – CAL PDZ (human) peptide binding inhibition; inhibition, % at 24.9 µM; purified CAL PDZ, TMR-peptide fluorescence polarization, 1 h; Q9HD26; AID 602252; actives 0.92% (n = 300,000);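 active = mean inhibition of at least 30% with at least half of replicates also reaching 30%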;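 also: 0% = DMSO neutral control and 100% = excess unlabeled competitor peptide PRC23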
CAL PDZ FP-2 – human CAL PDZ-peptide interaction inhibition; inhibition, % at 20 µM; purified CAL PDZ, TMR-peptide fluorescence polarization, 1 h; actives 0.02% (n = 330,000); AID 504414; Q9HD26;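 active = highest replicate inhibition of at least 40%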;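 also: plate controls were DMSO neutral control wells for no effect and unlabeled competitor peptide control wells for full effect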
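Test system: purified CerCALP PDZ construct; Compound dosing: one concentration, 20 µM compound; Also added: TMR-labelled reporter peptide T*-PRC34 bound in PDZ groove; Read-out: inhibition from polarization loss; Controls: unlabelled peptide and DMSO controls; Signal: FP readout, S and P plane fluorescence; Incubation: 1 h at RT.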
ARNT Alpha ctr – AlphaScreen artifact in ARNT/TACC3 counter-screen; His-ARNT PASB-GST AlphaScreen artifact counter-screen, luminescence; AC50, µM (series often up to 68 µM), inactives show top-dose activity change, negative = signal decrease; shares compounds with ARNT TACC3 PPI; actives 50% (n = 1,200);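 active = every separate test run was called active for a drop in luminescence, with AC50 within twice the top valid dose, actives reach about 71 µM in these data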
Active calls of the source: *; [ ] = another dose, or the depositor's remark. In the library only some 1.2% were active in any assay of this set; here they are far more common.

Screening O=C(C[C@@H]1C[C@H]2c3cc(NC(=O)NC4CCCC4)ccc3O[C@H]2[C@@H](CO)O1)NCc1ccc2c(c1)OCO2 returned ARNT TACC3 PPI -8.5.
For CN(CC(=O)O)Cc1nc2ccccc2[nH]1 the results were ARNT TACC3 PPI 88.3*, CAL PDZ FP-1 -1.9, CAL PDZ FP-2 -1.4 and ARNT Alpha ctr 50.9µM*.
For COc1ccc(S(=O)(=O)N(C)C(C)CCc2ccco2)cc1 (stereo not given) the results were ARNT TACC3 PPI -2.4, CAL PDZ FP-1 -1.8 and CAL PDZ FP-2 -1.4.
O=C(O)CCNc1cc(N2CCN(C(=O)c3ccco3)CC2)c2noc3c2c1C(=O)c1ccccc1-3 was read as ARNT TACC3 PPI 52.7*, CAL PDZ FP-1 -18.0, CAL PDZ FP-2 -3.4 and ARNT Alpha ctr 19.1µM*.
Screening CCOc1ccc(NC(=S)N(Cc2ccc(N(C)C)cc2)Cc2ccco2)cc1 returned ARNT TACC3 PPI 17.1* and CAL PDZ FP-1 4.0.
C[C@H]1CCCCO[C@@H](CN(C)S(=O)(=O)c2ccc(Cl)cc2)[C@@H](C)CN([C@@H](C)CO)C(=O)c2cc(NS(C)(=O)=O)ccc2O1 was read as ARNT TACC3 PPI -1.2.
Screening O=C(NNc1ccccn1)C(=O)NNS(=O)(=O)c1ccc(Cl)cc1 returned ARNT TACC3 PPI 57.8*, CAL PDZ FP-2 -2.6 and ARNT Alpha ctr -5.6%.
Screening O/N=C/c1ccc2ccccc2n1 returned ARNT TACC3 PPI 1.0 and CAL PDZ FP-2 -2.0.
Cc1ccoc1C(=O)NCCCNC(=O)c1occc1C was read as ARNT TACC3 PPI 56.2*, CAL PDZ FP-1 -2.6, CAL PDZ FP-2 -3.7 and ARNT Alpha ctr -7.1%.
For Cc1ccc(C)c(N2CCN(CC3CCCCC3)CC2)c1 the results were ARNT TACC3 PPI -12.2 and CAL PDZ FP-2 -0.4.
O=C(C[C@@H]1C[C@@H]2c3cc(NC(=O)Nc4ccccc4)ccc3O[C@@H]2[C@H](CO)O1)NCC(F)(F)F was read as ARNT TACC3 PPI -6.0.
`CC(C)NC(=O)N[C@H]1C=C[C@@H](CC(=O)NC2Cc3ccccc3C2)O[C@H]1CO` gave ARNT TACC3 PPI 6.5.
O=C(COC(=O)CNC(=O)c1ccccc1)Nc1nnc(-c2ccccc2)o1 was read as ARNT TACC3 PPI 36.1, CAL PDZ FP-1 -3.5 and CAL PDZ FP-2 0.0.
`O=C(O)c1ccccc1OCCOCCOc1ccccc1C(=O)O` gave ARNT TACC3 PPI -2.4, CAL PDZ FP-1 -2.0 and CAL PDZ FP-2 -2.1.
`O=C(O)CC/C(=N\NC(=O)CNC(=O)/C=C/c1ccccc1)c1ccccc1` gave ARNT TACC3 PPI -4.6, CAL PDZ FP-1 4.0 and CAL PDZ FP-2 0.9.
O=C(Nc1nccs1)c1cnccn1 was read as ARNT TACC3 PPI 51.4*, CAL PDZ FP-2 -2.2 and ARNT Alpha ctr -5.3%.
`CC(C)NC(=O)N(C)C[C@H]1Oc2cc(-c3cccnc3)ccc2S(=O)(=O)N([C@H](C)CO)C[C@@H]1C` gave ARNT TACC3 PPI -6.4.
For CO[C@H]1CN(C)C(=O)c2cc(NC(=O)NC3CCCCC3)ccc2OC[C@@H](C)N(CC2CC2)C[C@H]1C the results were ARNT TACC3 PPI -8.1.
Screening Cc1ccccc1Nc1nc(N)nc(CN(C)Cc2ccccc2Cl)n1 returned ARNT TACC3 PPI 57.3*, CAL PDZ FP-1 -1.4, CAL PDZ FP-2 -3.1 and ARNT Alpha ctr -30.4%.
Screening O=C(Cn1cncn1)N/N=C/c1ccncc1 returned ARNT TACC3 PPI -6.5 and CAL PDZ FP-2 -0.1.
CCOC(=O)CC(NC(=O)Cc1ccc(F)cc1)c1ccccc1Cl (stereo not given) was read as ARNT TACC3 PPI 21.6*, CAL PDZ FP-1 0.3, CAL PDZ FP-2 0.1 and ARNT Alpha ctr -3.8%.
Screening c1ccc(-c2nn[nH]n2)nc1 returned ARNT TACC3 PPI 66.9*, CAL PDZ FP-1 -8.8, CAL PDZ FP-2 -0.6 and ARNT Alpha ctr 53.4µM*.
`CCOC(=O)N1CCN(S(=O)(=O)c2ccc(C(=O)Nc3nnc(C4CC4)o3)cc2)CC1` gave ARNT TACC3 PPI 61.2*, CAL PDZ FP-1 -0.8, CAL PDZ FP-2 -1.3 and ARNT Alpha ctr -42.0%.
`CCC1CCCCN1S(=O)(=O)c1ccc(C(=O)Nc2nnc(C3=COCCO3)o2)cc1` (stereo not given) gave ARNT TACC3 PPI 38.9, CAL PDZ FP-1 -0.4 and CAL PDZ FP-2 0.5.
For Cc1ccc(S(=O)(=O)N(C)C[C@@H]2Oc3ccc(NS(=O)(=O)c4ccc(Cl)cc4)cc3CC(=O)N([C@@H](C)CO)C[C@H]2C)cc1 the results were ARNT TACC3 PPI 4.4.
C[C@@H](NC(=O)C[C@H]1C[C@H]2c3cc(NC(=O)CC4CC4)ccc3O[C@H]2[C@H](CO)O1)c1ccccc1 was read as ARNT TACC3 PPI -11.0.
CCC(=O)NC(c1ccco1)c1cc(Cl)c2cccnc2c1O (stereo not given) was read as ARNT TACC3 PPI -2.4, CAL PDZ FP-1 7.6 and CAL PDZ FP-2 -0.1.
For O=C(CSc1cccc2cccnc12)Nc1ccc(S(=O)(=O)N2CCOCC2)cc1 the results were ARNT TACC3 PPI 74.2*, CAL PDZ FP-1 -1.3, CAL PDZ FP-2 -1.1 and ARNT Alpha ctr 32.9µM*.
Screening CCCC(=O)Nc1ccc2c(c1)OC[C@H](C)N(Cc1ccccc1)C[C@@H](C)[C@@H](OC)CN(C)C2=O returned ARNT TACC3 PPI -10.1.
`CC=Cc1ccc2n(c1=O)C[C@H]1[C@H](CO)[C@@H](C(=O)Nc3ccccc3)N(CC3CC3)[C@@H]21` (mixture of isomers) gave ARNT TACC3 PPI 9.9.
O=C(O)c1ccc(Br)c(S(=O)(=O)N2CCCC2)c1 was read as ARNT TACC3 PPI 60.0*, CAL PDZ FP-1 -3.9, CAL PDZ FP-2 -2.9 and ARNT Alpha ctr 10.0%.
For O=C(NC[C@@H]1[C@H](c2ccccc2)[C@H](CO)N1Cc1ccccn1)C1CC1 the results were ARNT TACC3 PPI 45.9* and ARNT Alpha ctr -9.2%[38 µM].
`COc1ccc(-c2nnc(SCC(=O)NC3CCCCC3)o2)cc1` gave ARNT TACC3 PPI -5.4, CAL PDZ FP-1 8.4 and CAL PDZ FP-2 -2.2.
`Cc1noc(C)c1S(=O)(=O)Nc1ccc2c(c1)C(=O)N([C@H](C)CO)C[C@H](C)[C@@H](CN(C)C(=O)Nc1ccc3c(c1)OCO3)OCCCC[C@H](C)O2` gave ARNT TACC3 PPI 6.5.
For Cc1nnc(SCc2cccc3ccccc23)n(N)c1=O the results were ARNT TACC3 PPI -4.4, CAL PDZ FP-1 -1.0 and CAL PDZ FP-2 -1.1.
For C[C@H](CO)N1C[C@H](C)[C@@H](CN(C)CC2CC2)Oc2ccc(NC(=O)CCC(F)(F)F)cc2CC1=O the results were ARNT TACC3 PPI -13.6.
`O=C(CCCC1=NS(=O)(=O)c2ccccc2N1)NCCc1ccc(Cl)cc1` gave ARNT TACC3 PPI 2.6, CAL PDZ FP-1 -6.4 and CAL PDZ FP-2 -1.3.
Screening O=C(COC(=O)c1cccs1)Nc1nnc(-c2ccccc2)o1 returned ARNT TACC3 PPI 60.6*, CAL PDZ FP-1 10.4 and CAL PDZ FP-2 -1.8.
